What was measured:
A2780 cells = test: Colony formation assay, A2780; assay type: cell-based
How it was run: (§1)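 A2780 (1×10^3) or A2780cis (2×10^3) cells were seeded per 3.5-cm dish and grown 24 h. They were exposed 72 h to test compound or cisplatin at 1X or 2X IC50, then PBS-washed. Fresh medium followed for 5 days at 37°C. Staining was 0.5% crystal violet in 25% methanol, 10 min RT. Clusters of ≥50 cells were counted by microscope. Colonies expressed as % of control.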

A2780cis cells = test: Colony formation assay, A2780cis; assay type: cell-based
How it was run: as §1

[1] = IC50 and 2X IC50 concentrations, 72 h treatment, vs control

N.N.[Cl][Pt][Cl] [cisplatin]
colony formation (A2780 cells; [1]): almost completely inhibited | cells per colony after treatment (unable to divide) (A2780 cells; colony formation assay): 3–5 cells/colony | colony formation (A2780cis cells; [1]): almost completely inhibited | cells per colony after treatment (unable to divide) (A2780cis cells; colony formation assay): 3–5 cells/colony

Reference: publication PMC8721857 (Oncology Letters, 2021)
